In ChEMBL document CHEMBL1124334, “Hypolipidemic 2-[4-(1,1-dimethylethyl)phenyl]-4H-3,1-benzoxazin-4-ones. Structure-activity relationships of a novel series of high-density lipoprotein elevators” (1989):

Tests used:
Assay type in all cases: functional
[1] = tested on: Rattus norvegicus; experiment: Ratio of plasma HDL cholesterol/total cholesterol at 200 g/kg for 3 days; conditions: in the assay text read “200 mg/kg” for “200 g/kg”
Procedure, shortened: (§1)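 Young male Wistar rats (120–150 g), groups of eight, fed ad libitum rodent diet with 0.5% w/w cholesterol and 0.25% cholic acid for 10 days. Compound suspended in 0.5% w/w tragacanth mucilage and given daily by stomach tube over the final 3 days; controls got vehicle. After overnight starvation, rats were killed 3 h post final dose and cardiac blood taken into heparin.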

[2] = tested on: Rattus norvegicus; experiment: Percent change in plasma total cholesterol in cholesterol-fed rats at 200 mg/kg dose given in a period of 3 days; procedure, shortened: as §1
[3] = species: Rattus norvegicus; experiment: The compound was tested for % change in plasma total cholesterol in normocholesterolemic rats at 0.2 % composition of dose with diet given in a period of 7 days
Procedure, shortened: (§2)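 Young male Wistar rats (120–150 g) fed basal powdered rodent diet ad libitum, with compound mixed into the diet at 0.2% w/w for 3 or 7 days. Plasma triglyceride and total cholesterol were then measured by standard enzymatic methods. Results are % change relative to controls.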

[4] = tested on: Rattus norvegicus; experiment: Percent change in plasma HDL cholesterol in cholesterol-fed rats at 200 mg/kg dose given in a period of 3 days; procedure, shortened: as §1
[5] = species: Rattus norvegicus; experiment: The compound was tested for % change in plasma triglycerides in normocholesterolemic rats at 0.2 % composition of dose with diet given in a period of 7 days; procedure, shortened: as §2
[6] = tested on: Rattus norvegicus; experiment: Percent change in plasma triglycerides in cholesterol-fed rats at 200 mg/kg dose given in a period of 3 days; procedure, shortened: as §1
[7] = species: Rattus norvegicus; experiment: Change in plasma triglycerides in normocholesterolemic rats at 0.2 % composition of dose with diet given in a period of 3 days.; procedure, shortened: as §2
[8] = species: Rattus norvegicus; experiment: Change in plasma total cholesterol in normocholesterolemic rats at 0.2 % composition of dose with diet given in a period of 3 days.; procedure, shortened: as §2
[9] = tested on: Rattus norvegicus; experiment: The compound was tested for % change in plasma HDL cholesterol in cholesterol-fed rats at 200 mg/kg dose given in a period of 3 days;; procedure, shortened: as §1
[10] = Ratio of plasma HDL cholesterol/total cholesterol at 25 mg/kg for 3 days; procedure, shortened: as §1
[11] = species: Rattus norvegicus; experiment: The compound was tested for % change in plasma triglycerides in normocholesterolemic rats at 0.2 % composition of dose with diet given in a period of 3 days; procedure, shortened: as §2
[12] = tested on: Rattus norvegicus; experiment: The compound was tested for % change in plasma total cholesterol in cholesterol-fed rats at 100 mg/kg dose given in a period of 3 days; procedure, shortened: as §1
[13] = tested on: Rattus norvegicus; experiment: The compound was tested for % change in plasma HDL cholesterol in cholesterol-fed rats at 50 mg/kg dose given in a period of 3 days; procedure, shortened: as §1
[14] = tested on: Rattus norvegicus; experiment: The compound was tested for % change in plasma triglycerides in cholesterol-fed rats at 50 mg/kg dose given in a period of 3 days; procedure, shortened: as §1
[15] = Ratio of plasma HDL cholesterol/total cholesterol at 200 mg/kg for 3 days; procedure, shortened: as §1
[16] = tested on: Rattus norvegicus; experiment: The compound was tested for % change in plasma HDL cholesterol in cholesterol-fed rats at 100 mg/kg dose given in a period of 3 days; procedure, shortened: as §1
[17] = tested on: Rattus norvegicus; experiment: The compound was tested for % change in plasma total cholesterol in cholesterol-fed rats at 25 mg/kg dose given in a period of 3 days; procedure, shortened: as §1
[18] = tested on: Rattus norvegicus; experiment: The compound was tested for % change in plasma triglycerides in cholesterol-fed rats at 25 mg/kg dose given in a period of 3 days; procedure, shortened: as §1
[19] = Ratio of plasma HDL cholesterol/total cholesterol at 50 mg/kg for 3 days; procedure, shortened: as §1
[20] = tested on: Rattus norvegicus; experiment: The compound was tested for % change in plasma HDL cholesterol in cholesterol-fed rats at 25 mg/kg dose given in a period of 3 days; procedure, shortened: as §1
[21] = tested on: Rattus norvegicus; experiment: The compound was tested for % change in plasma total cholesterol in cholesterol-fed rats at 50 mg/kg dose given in a period of 3 days; procedure, shortened: as §1
[22] = tested on: Rattus norvegicus; experiment: % change in plasma triglycerides in cholesterol-fed rats at 100 mg/kg dose given in a period of 3 days administered orally; conditions: route oral; procedure, shortened: as §1
[23] = Ratio of plasma HDL cholesterol/total cholesterol at 100 mg/kg for 3 days; procedure, shortened: as §1
[24] = species: Rattus norvegicus; experiment: Tested for % change in plasma total cholesterol in normocholesterolemic rats at 0.2 % composition of dose with diet given in a period of 3 days; procedure, shortened: as §2
[25] = species: Rattus norvegicus; experiment: Tested for % change in plasma triglycerides in normocholesterolemic rats at 0.2 % composition of dose with diet given in a period of 3 days; procedure, shortened: as §2
[26] = tested on: Rattus norvegicus; experiment: The compound was tested for % change in plasma triglycerides in cholesterol-fed rats at 100 mg/kg dose given in a period of 3 days; procedure, shortened: as §1
[27] = species: Rattus norvegicus; experiment: tested for % change in plasma triglycerides in normocholesterolemic rats at 0.2 % composition of dose with diet given in a period of 3 days; procedure, shortened: as §2
[28] = dose 200 mg/kg, in the assay text read “200 mg/kg” for “25 mg/kg”

For `CC(C)(C)c1ccc(-c2nc3ccc(Cl)cc3c(=O)o2)cc1`, the “Change in HDL/total cholesterol ratio” value [1] was 31, the Change [2] was -18% and the Change [3] was -31%. The Change [4] was 16%, the Change [5] was -36% and the Change [6] was -30%.
In the case of `CC(C)(C)c1ccc(C(=O)Nc2ccc(Br)cc2C(=O)[O-])cc1.[Na+]`, the Change [7] is reported as -18%, the “Change in HDL/total cholesterol ratio” value [1] is reported as 64 and the Change [2] is reported as -7%. For the same compound, the Change [8] was -42%, the Change [9] was 57% and the Change [6] was 15%.
With `CC(C)(C)c1ccc(-c2nc3ccc(I)cc3c(=O)o2)cc1` the “Change in HDL/total cholesterol ratio” value [1] was 50, the Change [2] was -26% and the Change [3] was -48%. It also gave a Change [4] of 17%, a Change [5] of -35% and a Change [6] of -3%.
For `CC(C)(C)c1ccc(-c2nc3ccc(C(C)(C)C)cc3c(=O)o2)cc1`, the Change [7] was -17%, the “Change in HDL/total cholesterol ratio” value [1] was -17 and the Change [2] was 63%. It also gave a Change [8] of -15%, a Change [4] of 30% and a Change [6] of 52%.
For `Cc1ccc2nc(-c3cccc(C(C)(C)C)c3)oc(=O)c2c1`, the Change [2] was 43%, the Change [3] was -4% and the Change [4] was 50%. The Change [5] was 25%, the Change [6] was 22% and the Ratio [10, 28] was 3.
In the case of `Cc1ccc2nc(-c3ccc(CC(C)(C)C)cc3)oc(=O)c2c1`, the Change [2] is reported as -12%, the Change [8] is reported as -10% and the Change [4] is reported as 28%. For the same compound, the Change [6] was 23%, the Ratio [10, 28] was 50 and the Change [11] was 16%.
In the case of `Cc1ccc2nc(-c3ccccc3C(C)(C)C)oc(=O)c2c1`, the Change [2] is reported as -6%, the Change [3] is reported as -11% and the Change [4] is reported as -3%. For the same compound, the Change [5] was -13%, the Change [6] was -25% and the Ratio [10, 28] was 6.
For `CC(C)(C)c1ccc(-c2nc3ccc([N+](=O)[O-])cc3c(=O)o2)cc1`, the “Change in HDL/total cholesterol ratio” value [1] was 13, the Change [2] was -23% and the Change [3] was 1%. The Change [4] was -8%, the Change [5] was -27% and the Change [6] was -19%.
In the case of `Cc1ccc2nc(-c3ccc(C(C)C)cc3)oc(=O)c2c1`, the Change [7] is reported as 7%, the Change [2] is reported as -26% and the Change [8] is reported as -11%. It also gave a Change [4] of 33%, a Change [6] of -17% and a Ratio [10, 28] of 79.
For `CC(C)(C)c1ccc(-c2nc3ccccc3c(=O)o2)cc1`, the “Change in HDL/total cholesterol ratio” value [1] was 131, the Change [2] was -41% and the Change [3] was -24%. The Change [4] was 49%, the Change [5] was -32% and the Change [6] was -26%.
For `Cc1ccc2nc(-c3ccc(C(C)(C)C)cc3)oc(=O)c2c1`, the Change [12] was -34%, the Change [13] was 31% and the Change [14] was 21%. It also gave a Ratio [15] of 92, a Change [2] of -27% and a Change [3] of -15%. The Change [16] was 15%, the Change [17] was -5% and the Change [18] was -1%. For the same compound, the Change [4] was 50%, the Change [5] was -33% and the Change [6] was -17%. For the same compound, the Ratio ([10]; dose 25 mg/kg) was 31, the Ratio [19] was 56 and the Change [20] was 30%. It also gave a Change [21] of -19%, a Change [22] of -18% and a Ratio [23] of 65.
In the case of `COC(=O)c1ccc2nc(-c3ccc(C(C)(C)C)cc3)oc(=O)c2c1`, the Change [7] is reported as -13%, the “Change in HDL/total cholesterol ratio” value [1] is reported as -4 and the Change [2] is reported as 29%. For the same compound, the Change [8] was -2%, the Change [4] was 18% and the Change [6] was 0%.
For `CC(C)(C)c1ccc(C(=O)O)cc1`, the “Change in HDL/total cholesterol ratio” value [1] was 60, the Change [2] was -62% and the Change [3] was -38%. The Change [4] was -50%, the Change [5] was -41% and the Change [6] was -38%.
In the case of `Cc1ccc(NC(=O)c2ccc(C(C)(C)C)cc2)c(C(=O)O)c1`, the Change [24] is reported as -15%, the “Change in HDL/total cholesterol ratio” value [1] is reported as 47 and the Change [2] is reported as -9%. For the same compound, the Change [25] was -16%, the Change [4] was 91% and the Change [6] was 8%.
With `COC(=O)c1cc(C)ccc1NC(=O)c1ccc(C(C)(C)C)cc1` the Change [7] was -8%, the “Change in HDL/total cholesterol ratio” value [1] was 46 and the Change [2] was -20%. The Change [8] was -4%, the Change [4] was 25% and the Change [6] was 68%.
`Cc1ccc2nc(-c3ccccc3)oc(=O)c2c1` showed a Change [2] of -2%, a Change [3] of -12% and a Change [4] of -2%. The Change [5] was -1%, the Change [6] was -4% and the Ratio [10, 28] was 4.
In the case of `CC(C)(C)c1ccc(-c2nc3ccc(Br)cc3c(=O)o2)cc1`, the Change [12] is reported as -25%, the Change [13] is reported as 40% and the “Change in HDL/total cholesterol ratio” value [1] is reported as 114. For the same compound, the Change [14] was 6%, the Change [2] was -25% and the Change [3] was -39%. The Change [16] was 71%, the Change [26] was -6% and the Change [27] was -16%. The Change [8] was -47%, the Change [4] was 74% and the Change [5] was -40%. For the same compound, the Change [6] was -3%, the Ratio [19] was 49 and the Change [21] was -12%. It also gave a Ratio [23] of 110.
For `CCOC(=O)C(C)(C)Oc1ccc(Cl)cc1` [CLOFIBRATE], the “Change in HDL/total cholesterol ratio” value [1] was 8, the Change [2] was -30% and the Change [3] was -27%. It also gave a Change [4] of -10%, a Change [5] of -48% and a Change [6] of -10%.
`O=C(O)c1cccnc1` [NIACIN] showed a Ratio [1] of 63, a Change [2] of -29% and a Change [3] of -4%. For the same compound, the Change [4] was 20%, the Change [5] was -3% and the Change [6] was -39%.
